Measured values published in ChEMBL document CHEMBL1149770, “Synthesis and antimicrobial studies of novel dichlorofluorophenyl containing aminotriazolothiadiazines” (2008).
≈ marks a conversion by molar mass, not a printed value.

Experiments:
Aspergillus flavus [1] = experiment: Antifungal activity against Aspergillus flavus after 48 hrs […]; assay type: functional
Klebsiella pneumoniae [2] = experiment: Antibacterial activity against Klebsiella pneumoniae after 24 hrs by broth dilution technique; assay type: functional
How it was run: (§1)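 MIC by broth dilution in nutrient broth with logarithmic serial twofold dilutions of compound. Inoculum approx. 5×10^5 c.f.u actively dividing bacteria. Incubated 24 h at 37 °C, growth monitored visually and spectrophotometrically. MIC taken as the lowest concentration (highest dilution) arresting growth. Ciprofloxacin reference.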

Staphylococcus aureus [3] = experiment: Antibacterial activity against Staphylococcus aureus ATCC 25923 after 24 hrs by broth dilution technique; assay type: functional; details: ATCC 25923, 24 h; how it was run: as §1
Candida albicans [4] = experiment: Antifungal activity against Candida albicans after 48 hrs […]; assay type: functional
Aspergillus fumigatus [5] = experiment: Antifungal activity against Aspergillus fumigatus after 48 hrs […]; assay type: functional
Talaromyces marneffei [6] = experiment: Antifungal activity against Penicillium marneffei assessed as inhibition zone diameter […] by agar dilution method; assay type: functional
How it was run: (§2)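 Compounds in DMSO placed in punched wells on Sabouraud agar (peptone, glucose, agar, pH 5.7) lawned with saline spore suspension. Plates pre-dried 1 h at 37 °C. Controls in triplicate, incubation at 37 °C for 3-4 days, then inhibition zone diameter read in mm. Amphotericin B reference.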

Streptococcus pyogenes [7] = experiment: Antibacterial activity against Streptococcus pyogenes after 24 hrs by broth dilution technique; assay type: functional; how it was run: as §1
Aspergillus fumigatus [8] = experiment: Antifungal activity against Aspergillus fumigatus assessed as inhibition zone diameter […] by agar dilution method; assay type: functional; how it was run: as §2
Talaromyces marneffei [9] = experiment: Antifungal activity against Penicillium marneffei after 48 hrs […]; assay type: functional
[10] = system: Trichophyton mentagrophytes; experiment: Antifungal activity against Trichophyton mentagrophytes assessed as inhibition zone diameter […] by agar dilution method; assay type: functional; how it was run: as §2
Staphylococcus aureus [11] = experiment: Antibacterial activity against Staphylococcus aureus ATCC 25923 assessed as inhibition zone diameter after 24 hrs […]; assay type: functional
How it was run: (§3)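 Disc diffusion on nutrient agar. Inoculum 1-2 × 10^7 c.f.u/ml (0.5 McFarland) spread over the plate surface. Sterile 6.25 mm filter-paper discs soaked in a known concentration of compound. Solvent and growth controls included. Plates incubated inverted 24 h at 37 °C, then inhibition zone diameter measured in mm. Ciprofloxacin reference.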

[12] = system: Trichophyton mentagrophytes; experiment: Antifungal activity against Trichophyton mentagrophytes after 48 hrs […]; assay type: functional
Escherichia coli = experiment: Antibacterial activity against Escherichia coli ATCC 25922 after 24 hrs by broth dilution technique; assay type: functional; details: ATCC 25922, 24 h; how it was run: as §1
Candida albicans [13] = experiment: Antifungal activity against Candida albicans assessed as inhibition zone diameter […] by agar dilution method; assay type: functional; how it was run: as §2
Pseudomonas aeruginosa [14] = experiment: Antibacterial activity against Pseudomonas aeruginosa ATCC 27853 assessed as inhibition zone diameter after 24 hrs […]; assay type: functional; how it was run: as §3
Klebsiella pneumoniae [15] = experiment: Antibacterial activity against Klebsiella pneumoniae assessed as inhibition zone diameter after 24 hrs […]; assay type: functional; how it was run: as §3
Aspergillus flavus [16] = experiment: Antifungal activity against Aspergillus flavus assessed as inhibition zone diameter […] by agar dilution method; assay type: functional; how it was run: as §2
Streptococcus pyogenes [17] = experiment: Antibacterial activity against Streptococcus pyogenes assessed as inhibition zone diameter after 24 hrs by disc diffusion method
Pseudomonas aeruginosa [18] = experiment: Antibacterial activity against Pseudomonas aeruginosa ATCC 27853 after 24 hrs by broth dilution technique; assay type: functional; details: ATCC 27853, 24 h; how it was run: as §1

MIC (Aspergillus flavus [1]): 25 µg/mL (≈ 56.8 µM)
MIC (Klebsiella pneumoniae [2]): 25 µg/mL (≈ 56.8 µM)
MIC (Staphylococcus aureus [3]): 6.25 µg/mL (≈ 14.2 µM)
MIC (Candida albicans [4]): 12.5 µg/mL (≈ 28.4 µM)
MIC (Aspergillus fumigatus [5]): 25 µg/mL (≈ 56.8 µM)
MIC (Streptococcus pyogenes [7]): 6.25 µg/mL (≈ 14.2 µM)
MIC (Talaromyces marneffei [9]): 25 µg/mL (≈ 56.8 µM)
MIC [12]: 6.25 µg/mL (≈ 14.2 µM)
MIC (Escherichia coli): 6.25 µg/mL (≈ 14.2 µM)
MIC (Pseudomonas aeruginosa [18]): 6.25 µg/mL (≈ 14.2 µM)
SMILES: Cc1ccc(NC(=O)CSc2nnc(-c3cc(F)c(Cl)cc3Cl)n2N)c(C)c1
inhibition zone (IZ) (Talaromyces marneffei [6]): 9 mm
inhibition zone (IZ) (Aspergillus fumigatus [8]): 8 mm
inhibition zone (IZ) [10]: 12 mm
inhibition zone (IZ) (Staphylococcus aureus [11]): 17 mm
inhibition zone (IZ) (Candida albicans [13]): 14 mm
inhibition zone (IZ) (Pseudomonas aeruginosa [14]): 30 mm
inhibition zone (IZ) (Klebsiella pneumoniae [15]): 10 mm
inhibition zone (IZ) (Aspergillus flavus [16]): 10 mm
inhibition zone (IZ) (Streptococcus pyogenes [17]): 18 mm
